Hits are enriched below; roughly 3.1% of the tested compounds scored in any of these assays.
UBC9 SUMO inh = blocks human SUMOylation mediated by UBC9 | P63279 | HTRF SUMOylation assay, SAE1/SAE2 + UBC9, in vitro | inhibition, % at 35 µM | 0.36% of 290,000 active | AID 2006; in the data active means inhibition above about 50%, passing the limit was not always enough
Target sequence (P63279 whole entry, looked up): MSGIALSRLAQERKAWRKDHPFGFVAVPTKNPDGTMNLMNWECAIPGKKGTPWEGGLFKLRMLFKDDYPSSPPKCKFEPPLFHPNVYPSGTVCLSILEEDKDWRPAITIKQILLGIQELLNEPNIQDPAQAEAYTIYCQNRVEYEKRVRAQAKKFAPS
PHOSPHO1 block = blocks human PHOSPHO1 phosphatase activity; Q8TCT1; 1.1% of 290,000 active; recombinant PHOSPHO1, absorbance phosphatase assay; inhibition, % at 13.3 µM; in the data active means inhibition above about 60%
Target sequence (Q8TCT1 whole entry, looked up): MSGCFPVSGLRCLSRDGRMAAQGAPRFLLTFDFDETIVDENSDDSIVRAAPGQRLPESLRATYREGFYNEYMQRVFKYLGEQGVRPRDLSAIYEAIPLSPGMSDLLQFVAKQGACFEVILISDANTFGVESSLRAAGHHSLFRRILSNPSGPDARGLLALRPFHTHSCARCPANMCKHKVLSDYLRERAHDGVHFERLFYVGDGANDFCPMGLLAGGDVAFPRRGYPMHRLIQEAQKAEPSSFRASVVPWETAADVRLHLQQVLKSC
IMP-1 inh-1 = inhibitors of Pseudomonas aeruginosa IMP-1 metallo-beta-lactamase; purified IMP-1, nitrocefin hydrolysis, epi-absorbance fluorescence; inhibition, % at 5.6 µM; 0.45% of 290,000 active; AID 1556;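 active means inhibition above the mean plus 3 SD of all compounds in the same screening run, cut at about 4.5% in these data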;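 further: 0% = IMP-1 with DMSO and 100% = DMSO wells lacking enzyme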
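System: purified recombinant IMP-1 beta-lactamase. Medium: Zinc- and detergent-supplemented HEPES buffer, pH 7.1. Compound: one 5.6 µM dose […]. Schedule: 15 min preincubation plus 25 min reaction at 25 °C. Technique: Epi-absorbance fluorescence, 480 nm excitation, 530 nm emission.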
VIM-2 inhibitor = blocks Pseudomonas aeruginosa VIM-2 metallo-beta-lactamase. purified VIM-2, nitrocefin hydrolysis, epi-absorbance fluorescence. inhibition, % at 5.6 µM. 0.89% of 290,000 active. AID 1527;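 active means inhibition above the mean of all tested compounds plus 3 SD, cutoff set per screening run, cut at about 7.5% in these data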;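 further: red hydrolysis product quenches plate fluorescence so inhibitors raise well fluorescence; 0% = enzyme with DMSO and 100% = DMSO without enzyme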
core dimer inh = blocks dimerization of HCV core protein | TR-FRET GST/Flag-core106 dimerization, 1536-well | inhibition, % at 5 µM | 0.33% of 300,000 active;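 active means inhibition above the mean of all tested compounds plus 3 SD, set per screening campaign, cut at about 45% in these data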
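test system = GST/Flag-tagged HCV core106 proteins | probe or stimulus = Eu donor and XL665 acceptor anti-tag antibodies | times = compound-protein-antibody incubation 4 h at 22.5 °C | signal = TR-FRET, excitation 340 nm, emission 617 and 671 nm | measure = percent inhibition of core106 dimerization signal | controls = wells lacking GST-core106 and wells with excess unlabelled core106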
NS3 helicase inh = HCV NS3 helicase inhibition; inhibition, % at 10.9 µM; 0.56% of 290,000 active; NS3 helicase DNA unwinding, Cy5 molecular beacon fluorescence;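 active means inhibition above the mean of all tested compounds plus 3 SD, set per campaign, cut at about 35% in these data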;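 further: 0% = DMSO wells and 100% = thioflavine S control wells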
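test system = hepatitis C virus NS3 helicase domain fragment enzyme | reagent = annealed dual-labelled DNA beacon duplex, ATP-started | times = 1 h at 25 °C | detection = Cy5 fluorescence, 0 and 60 min reads | read-out basis = percent inhibition from t60/t0 fluorescence ratio | control set = DMSO and thioflavine S | replication = one well per compound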
IMP-1 inh-2 = blocks IMP-1 metallo-beta-lactamase in VIM-2 selectivity screen; inhibition, % at 5.6 µM; 1,300 tested, under 10 active; shares compounds with VIM-2 inhibitor; purified IMP-1, nitrocefin hydrolysis, epi-absorbance fluorescence; AID 1856; call rule not given here;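 further: 0% = enzyme with vehicle and 100% = vehicle without enzyme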
VIM-2 FRET ctr = VIM-2 FRET inhibition, artifact counter-screen. shares compounds with VIM-2 inhibitor. inhibition, % at 5.6 µM. purified VIM-2, CCF2 FRET substrate hydrolysis. 23% of 1,300 active. AID 1857;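 active means inhibition above the mean of all tested compounds plus 3 SD, cut at about 19% in these data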;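 further: 0% = VIM-2 plus DMSO and 100% = no enzyme wells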
TEM-1 counter = selectivity counter-screen for VIM-2 inhibitors: E. coli TEM-1 inhibitors | shares compounds with VIM-2 inhibitor | Purified TEM-1, nitrocefin hydrolysis, epi-absorbance fluorescence | inhibition, % at 5.6 µM | 3% of 1,300 active;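 active means inhibition above that campaign's mean inhibition plus 3 SD, cut at about 0.46% in these data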;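 further: 0% = TEM-1 with DMSO and 100% = TEM-1 with 100 µM potassium clavulanate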
Target sequence (P62593 whole entry, looked up): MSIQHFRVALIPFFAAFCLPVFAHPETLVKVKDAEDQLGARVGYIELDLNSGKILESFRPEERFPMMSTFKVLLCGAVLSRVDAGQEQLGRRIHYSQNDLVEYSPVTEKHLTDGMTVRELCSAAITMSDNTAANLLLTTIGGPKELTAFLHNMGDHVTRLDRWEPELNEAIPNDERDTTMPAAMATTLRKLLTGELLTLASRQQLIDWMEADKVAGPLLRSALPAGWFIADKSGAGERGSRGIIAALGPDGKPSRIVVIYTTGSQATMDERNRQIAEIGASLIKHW
VIM-2 confirm 2 = confirmation of P. aeruginosa VIM-2 metallo-beta-lactamase inhibitors; shares compounds with VIM-2 inhibitor; purified VIM-2, nitrocefin hydrolysis, epi-absorbance; inhibition, % at 5.6 µM; 96% of 1,300 active; AID 2187;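 active means inhibition of the VIM-2 beta-lactamase enzyme above about 11% from the earlier first-round screen, limit read from the data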;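 further: 0% = VIM-2 with DMSO and 100% = buffer wells without enzyme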
* marks the source's active call; other numbers are inactive results; x = no result shown.

SMILES | UBC9 SUMO inh | PHOSPHO1 block | IMP-1 inh-1 | VIM-2 inhibitor | core dimer inh | NS3 helicase inh | IMP-1 inh-2 | VIM-2 FRET ctr | TEM-1 counter | VIM-2 confirm 2
CN(C)CCCNc1ccc(-c2n[nH]c(=O)c3ccccc23)cc1[N+](=O)[O-] | 16 | 15 | -3 | 59* | 12 | -30 | -2 | 2 | -3 | 68*
CN1CCN(c2nnc(-c3ccc(F)cc3)c3ccccc23)CC1 | 7 | 31 | -1 | 31* | 2 | -24 | -1 | 6 | -3 | 42*
CN1CCN(C(=O)CCCN2C(=O)/C(=C/c3ccccc3)SC2=S)CC1 | -2 | 24 | 2 | 16* | -4 | -49 | 0 | -3 | -1 | 25*
CC(Oc1cc2oc(=O)c3c(c2cc1Cl)CCC3)C(=O)NCCCn1ccnc1 (stereo unspecified) | 16 | 36 | -2 | 28* | 0 | 3 | 0 | 1 | 2.3* | 40*
Cc1nn2c(N3CCN(C)CC3)c3c(nc2c1-c1ccccc1)CCCC3 | 19 | -23 | 1 | 26* | -14 | -23 | -2 | -4 | -5 | 55*
C=CCNC(=O)CSc1nc2cc(C(=O)OCC)ccc2n1CC | -7 | 5 | -4 | 0 | 0 | -3 | x | x | x | x
O=c1[nH]c(=S)[nH]c2nc(-c3cccs3)cc(C(F)(F)F)c12 | 2 | 27 | -5 | 13* | 21 | 12 | -3 | 4 | -7 | 15*
O=C(O)C1CCC(N2C(=O)c3cccc([N+](=O)[O-])c3C2=O)CC1 (stereo unspecified) | 7 | -8 | -5 | -2 | 9 | 5 | x | x | x | x
CCN1CCN(C(=O)c2cc3c(=O)n(C)c4ccccc4c3n2C)CC1 | -9 | -6 | -3 | 17* | -3 | -4 | -3 | 4 | -6 | 22*
CCCc1nnc(SCC(=O)N2CCCC(C)C2)n1CCOC (stereo unspecified) | 11 | 2 | -3 | -4 | -4 | -7 | x | x | x | x
O=C(Cc1cccc2ccccc12)NCCc1ccccc1 | 0 | -2 | -2 | -2 | 5 | 15 | x | x | x | x
CCCCOc1ccc(C(=O)N(C)CC(=O)Nc2ccc(C)cc2)cc1 | -5 | 33 | -3 | -3 | -4 | -7 | x | x | x | x
O=C(O)c1ccccc1C(=O)NCCc1c(C(=O)O)[nH]c2ccc(F)cc12 | 15 | 20 | 0 | -2 | 0 | 6 | x | x | x | x
CCCN(C(=O)COC(=O)CNC(=O)c1ccc2ccccc2c1)c1c(N)n(Cc2ccccc2)c(=O)[nH]c1=O | x | x | x | x | 4 | x | x | x | x | x
Cc1cc(NCCCn2ccnc2)n2ncc(-c3ccc(Cl)cc3)c2n1 | 11 | 8 | -1 | 35* | -7 | -82 | -2 | -22 | -6 | 50*
COCC(=O)Nc1nnc(SCC(=O)NCc2cccs2)s1 | 7 | 11 | -3 | 22* | -1 | -5 | -3 | 53* | -3 | 38*
CCC(NC(=O)Nc1cc(C)on1)(C(F)(F)F)C(F)(F)F | 0 | 24 | -3 | -2 | -1 | 5 | x | x | x | x
CCOC(=O)c1sc(NC(=O)CCN2CCN(CC)CC2)c(C(=O)OCC)c1C | -16 | 20 | 0 | 14* | -6 | -40 | -4 | 0 | -5 | 27*
Cc1cc(-c2ccc(/C=N/n3cnnc3)o2)c(C)c([N+](=O)[O-])c1 | 7 | 9 | -2 | 87* | -2 | 12 | -3 | 5 | -8 | 91*
COC(=O)c1ccsc1NC(=O)C1=COCCO1 | 21 | 13 | -1 | 13* | -11 | 2 | -2 | -3 | -5 | 12*
Cc1ccc(-c2ccc(/C=N\n3cnnc3)o2)c(Br)c1 | 7 | 14 | -3 | 13* | -2 | 1 | -3 | 6 | -6 | 24*
O=C1c2ccccc2C(Nc2cccnc2)N1Cc1ccc2c(c1)OCO2 (stereo unspecified) | 4 | -28 | -2 | -2 | 4 | -1 | x | x | x | x
Fc1ccccc1-c1n[nH]c(=S)n1Cc1ccccc1 | -1 | -29 | -5 | 28* | -2 | -5 | -4 | 50* | -8 | 34*
NC(=S)NNc1cccc2cccnc12 | 92* | 29 | -3 | 18* | 10 | -18 | -5 | -15 | -10 | 15*
Cc1nnc(SC(C)C(=O)NC2CCCCC2C)s1 (stereo unspecified) | x | x | x | x | -6 | x | x | x | x | x
SMILES | UBC9 SUMO inh | PHOSPHO1 block | IMP-1 inh-1 | VIM-2 inhibitor | core dimer inh | NS3 helicase inh | IMP-1 inh-2 | VIM-2 FRET ctr | TEM-1 counter | VIM-2 confirm 2
O=C1N(Cc2cccnc2)C[C@@H]2C[C@@H](c3cccc(Oc4ccccc4)c3)N3CCC[C@@]123 | 21 | 32 | -2 | -1 | 7 | -11 | x | x | x | x
COc1ccc(S(=O)(=O)N2CCCC(N(C)CCc3ccccc3)C2)cc1OC (stereo unspecified) | 10 | x | -2 | -2 | 8 | -13 | x | x | x | x
Cn1c(C(=O)NCCCN2CCCC2=O)cc2c(=O)n(C)c3ccccc3c21 | 6 | -3 | -3 | 13* | 2 | 11 | -3 | -3 | -6 | 29*
O=C(O)/C(=C\c1ccc(F)cc1)c1ccc(-c2ccccc2)cc1 | 19 | 45 | 0 | 0 | 3 | 2 | x | x | x | x
CCOC(=O)C(=CNc1ccc(NC2=NCC(C)S2)cc1)C(=O)OCC (stereo unspecified) | 8 | -7 | -2 | 28* | -9 | -17 | -2 | -7 | -6 | 44*
COc1cc([N+](=O)[O-])ccc1-c1ccc(/C=N\n2cnnc2)o1 | 50 | 44 | 0 | 45* | x | -2 | -2 | -2 | -2 | 45*
CCn1c(C(=O)O)c(S(=O)(=O)c2ccc(Cl)cc2)c2ccccc21 | 14 | 56 | -2 | -3 | x | 4 | x | x | x | x
Cc1nc(-c2ccccn2)nc(N2CCOCC2)c1Cl | -27 | 33 | -12 | 18* | 1 | 29 | -3 | -23 | -5 | 30*
Clc1nc(Cl)nc(-c2cn(-c3ccccc3)c3ccccc23)n1 | 18 | 12 | -3 | -1 | 6 | -3 | x | x | x | x
Cc1csc2nc(SCC(=O)N3CCN(c4ccccc4)CC3)[nH]c(=O)c12 | 9 | 36 | -3 | 7 | 25 | 0 | x | x | x | x
COCC(C)NC(=O)c1cc2cccc([N+](=O)[O-])c2[nH]1 (stereo unspecified) | -14 | 33 | -4 | 21* | 4 | 4 | -4 | 39* | -5 | 23*
Cc1c(OC(C)C(=O)NCCCn2ccnc2)ccc2c3c(c(=O)oc12)CCC3 (stereo unspecified) | 12 | 40 | -3 | 49* | -1 | -1 | -2 | -3 | -8 | 64*
CC(C)(C)NC(=O)C1CCC(CNS(=O)(=O)c2cccc3nsnc23)CC1 (stereo unspecified) | 5 | 58 | -2 | -3 | 1 | 6 | x | x | x | x

Bioassay records: PubChem BioAssay, several laboratories
